# The source made the active and inactive calls. No cut-off for these calls is given here.
# What was measured:
# 518A2 [1] = test: Induction of apoptosis in human 518A2 cells assessed as increase of caspase 8 activity at 5 uM after 1 to 24 hrs by luminometric assay; assay type: functional, cell-based
# Outline: (§1)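 HL-60 and 518A2 cells treated with 5 µM compound and sampled at intervals from 1 to 24 h. Lysed in 50 mM Tris-HCl pH 7.4, 150 mM NaCl, 1% Triton X-100 with protease inhibitors for 15 min at 4 °C, spun at 800 g. Protein measured by Bradford. Caspase-3/7, -8 and -9 activities read with luminogenic peptide substrates; reported as relative luminescence.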
# MCF7 [2] = test: Cytotoxicity against human topotecan-resistant MCF7 cells after 24 hrs by MTT assay; assay type: functional, cell-based; conditions: MCF7, 24 h
# Outline: (§2)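 MTT assay. Cells seeded and cultured 24 h, then exposed to compound for 24, 48 or 72 h. MTT added to a final 0.05% (HL-60, 518A2) or 0.1% (KB-V1, MCF-7) for 2 h. Formazan dissolved in 10% SDS/DMSO with 0.6% acetic acid; absorbance read at 570 nm against 630 nm background. Viability taken relative to untreated controls (100%). IC50 from concentration-response curves, mean ± SD of four independent experiments.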
# HL-60 [3] = test: Induction of apoptosis in human HL60 cells assessed as appearance of intact mitochondria in cytosol at 5 uM after 18 hrs using JC1 dye relative to control; assay type: functional
# Outline: (§3)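 Mitochondrial membrane potential measured with JC-1. Cells exposed to 5 µM compound for 6 or 18 h, pelleted at 400 g, stained with 0.2× JC-1 at 37 °C for 15 min (HL-60) or 35 min (518A2), washed and resuspended in PBS. Red fluorescence (ex 585/em 590 nm) and green (ex 510/em 527 nm) read; red/green ratio relative to untreated controls (100%). Mean ± SD, four independent experiments.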
# [4] = Cytotoxicity against human 518A2 cells assessed as increase in ROS production at 5 uM after 24 hrs by NBT reduction assay relative to control; assay type: functional
# Outline: (§4)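 NBT assay. HL-60 cells (0.5×10⁶/mL) or trypsinised 518A2 cells (5×10⁴/mL) pre-incubated 24 h at 37 °C, then given compound at a final 5 µM for 24 or 72 h. Medium removed; cells incubated with 0.1% NBT for 1 h (HL-60) or 4 h (518A2). Diformazan dissolved in 2 M KOH/DMSO; A630 read against 405 nm. Given as % of untreated controls; double quadruplicates.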
# HL-60 [5] = test: Induction of apoptosis in human HL60 cells assessed as increase of caspase 9 activity at 5 uM after 1 to 24 hrs by luminometric assay; assay type: functional, cell-based
# Outline: (§5)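 HL-60 leukaemia cells were treated with test compound and sampled at intervals from 1 to 24 h. Protein was measured by Bradford. Caspase-9 (Caspase-Glo 8 for line 1) was read from a luminogenic peptide substrate as relative luminescence.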
# 518A2 [6] = test: Induction of apoptosis in human 518A2 cells assessed as increase of caspase 9 activity at 5 uM after 2 hrs by luminometric assay; assay type: functional, cell-based; outline: as §1
# 518A2 [7] = test: Induction of apoptosis in human 518A2 cells assessed as increase of caspase 3 activity at 5 uM after 1 to 24 hrs by luminometric assay; assay type: functional, cell-based; outline: as §1
# MCF7 [8] = test: Cytotoxicity against human topotecan-resistant MCF7 cells after 72 hrs by MTT assay; assay type: functional, cell-based; conditions: MCF7, 72 h; outline: as §2
# HL-60 [9] = test: Induction of apoptosis in human HL60 cells assessed as increase of caspase 3 activity at 5 uM after 1 to 24 hrs by luminometric assay; assay type: functional, cell-based; outline: as §1
# [10] = Ratio of IC50 for human vinblastine-resistant KBV1 cells in presence of […] ABC transporter inhibitor verapamil hydrochloride to IC50 for human vinblastine-resistant KBV1 cells; assay type: functional
# Outline: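 MTT assay in P-gp-overexpressing KB-V1/Vbl cells grown in D-MEM with 10% FCS and antibiotics. Cells were seeded and cultured 24 h, verapamil hydrochloride was optionally added, and compound exposure ran 24, 48 or 72 h. MTT was added to 0.1% final for 2 h. After the medium was discarded, formazan was dissolved in 10% SDS/DMSO with 0.6% acetic acid and read at 570 nm (630 nm background). IC50 came from concentration-response curves, four independent experiments, and the ratio is IC50 with inhibitor over IC50 without.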
# MCF7 [11] = test: Cytotoxicity against human topotecan-resistant MCF7 cells after 72 hrs by MTT assay in presence of […] BCRP inhibitor fumitremorgin C; assay type: functional, cell-based; conditions: MCF7, 72 h
# Outline: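 MCF-7/Topo cells grown in E-MEM with 2.2 g/L NaHCO₃, 110 mg/L sodium pyruvate and 5% FCS. Cells were seeded, cultured 24 h, given fumitremorgin C, then exposed to compound for 72 h. MTT was added (final 0.1%) for 2 h, medium discarded, and formazan dissolved in 10% SDS/DMSO with 0.6% acetic acid. A570 (630 background) read versus untreated controls; IC50 from concentration-response curves; four independent experiments, mean ± SD.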
# HL-60 [12] = test: Cytotoxicity against human HL60 cells after 24 hrs by MTT assay; assay type: functional, cell-based; conditions: HL-60, 24 h; outline: as §2
# HL-60 [13] = test: Cytotoxicity against human HL60 cells assessed as increase in ROS production at 5 uM after 72 hrs by NBT reduction assay relative to control; assay type: functional; outline: as §4
# [14] = Cytotoxicity against human vinblastine-resistant KBV1 cells after 48 hrs by MTT assay; assay type: functional, cell-based; conditions: KB-V1, 48 h; outline: as §2
# 518A2 [15] = test: Induction of apoptosis in human 518A2 cells assessed as appearance of intact mitochondria in cytosol at 5 uM after 6 hrs using JC1 dye relative to control; assay type: functional; outline: as §3
# HL-60 [16] = test: Cytotoxicity against human HL60 cells after 48 hrs by MTT assay; assay type: functional, cell-based; conditions: HL-60, 48 h; outline: as §2
# HL-60 [17] = test: Cytotoxicity against human HL60 cells assessed as increase in ROS production at 5 uM after 24 hrs by NBT reduction assay relative to control; assay type: functional; outline: as §4
# [18] = Cytotoxicity against human 518A2 cells after 48 hrs by MTT assay; assay type: functional, cell-based; conditions: 518A2, 48 h; outline: as §2
# [19] = Cytotoxicity against human 518A2 cells assessed as increase in ROS production at 5 uM after 72 hrs by NBT reduction assay relative to control; assay type: functional; outline: as §4
# MCF7 [20] = test: Cytotoxicity against human topotecan-resistant MCF7 cells after 48 hrs by MTT assay; assay type: functional, cell-based; conditions: MCF7, 48 h; outline: as §2
# 518A2 [21] = test: Induction of apoptosis in human 518A2 cells assessed as increase of ratio of Bax to Bcl-2 mRNA expression at 5 uM after 6 to 18 hrs by RT-PCR analysis; assay type: functional, cell-based
# Outline: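 518A2 cells exposed to 5 µM compound for 6 h or 18 h. bax and bcl-2 mRNA quantified by real-time PCR, normalised to GAPDH, and expressed as the bax/bcl-2 ratio.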
# [22] = Cytotoxicity against human vinblastine-resistant KBV1 cells after 72 hrs by MTT assay; assay type: functional, cell-based; conditions: KB-V1, 72 h; outline: as §2
# [23] = Cytotoxicity against human vinblastine-resistant KBV1 cells after 72 hrs by MTT assay in presence of 24 mM ABC transporter inhibitor verapamil hydrochloride; assay type: functional, cell-based; conditions: KB-V1, 72 h, in the assay text read “24 uM” for “24 mM”
# Outline: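 MTT viability assay on P-gp-overexpressing KB-V1/Vbl cells with 24 µM verapamil hydrochloride added before the compound; 72 h exposure. Formazan read at 570/630 nm relative to untreated controls. IC50 from concentration-response curves, mean ± SD of four independent experiments.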
# HL-60 [24] = test: Induction of apoptosis in human HL60 cells assessed as DNA ladder formation at 5 uM after 24 hrs by agarose gel electrophoresis; assay type: functional, cell-based
# Outline: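 HL-60 cells incubated with 5 µM compound for 24 h, then examined for DNA ladder patterns.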
# [25] = Cytotoxicity against human 518A2 cells after 72 hrs by MTT assay; assay type: functional, cell-based; conditions: 518A2, 72 h; outline: as §2
# HL-60 [26] = test: Induction of apoptosis in human HL60 cells assessed as increase of caspase 8 activity at 5 uM after 1 to 24 hrs by luminometric assay; assay type: functional, cell-based; outline: as §1
# [27] = Cytotoxicity against human vinblastine-resistant KBV1 cells after 24 hrs by MTT assay; assay type: functional, cell-based; conditions: KB-V1, 24 h; outline: as §2
# 518A2 [28] = test: Induction of apoptosis in human 518A2 cells assessed as increase of caspase 9 activity at 5 uM after 1 to 24 hrs by luminometric assay; assay type: functional, cell-based; outline: as §1
# [29] = Cytotoxicity against human 518A2 cells after 24 hrs by MTT assay; assay type: functional, cell-based; conditions: 518A2, 24 h; outline: as §2
# HL-60 [30] = test: Cytotoxicity against human HL60 cells after 72 hrs by MTT assay; assay type: functional, cell-based; conditions: HL-60, 72 h; outline: as §2
# 518A2 [31] = test: Induction of apoptosis in human 518A2 cells assessed as appearance of intact mitochondria in cytosol at 5 uM after 18 hrs using JC1 dye relative to control; assay type: functional; outline: as §3
# HL-60 [32] = test: Induction of apoptosis in human HL60 cells assessed as appearance of intact mitochondria in cytosol at 5 uM after 6 hrs using JC1 dye relative to control; assay type: functional; outline: as §3
# 518A2 [33] = test: Induction of apoptosis in human 518A2 cells assessed as increase of caspase 3 activity at 5 uM measured up to 12 hrs by luminometric assay; assay type: functional, cell-based; outline: as §1
# HL-60 [34] = test: Induction of apoptosis in human HL60 cells assessed as increase of Bcl-2 mRNA expression at 5 uM up to 24 hrs by […] analysis; assay type: functional, cell-based
# HL-60 [35] = test: Induction of apoptosis in human HL60 cells assessed as increase of Bax mRNA expression at 5 uM up to 24 hrs by […] analysis; assay type: functional, cell-based
# 518A2 [36] = test: Induction of apoptosis in human 518A2 cells assessed as increase of Bcl-2 mRNA expression at 5 uM up to 24 hrs by […] analysis; assay type: functional, cell-based
# HL-60 [37] = test: Induction of apoptosis in human HL60 cells assessed as increase of caspase 9 activity at 5 uM after 12 hrs by luminometric assay; assay type: functional, cell-based; outline: as §5
# 518A2 [38] = test: Induction of apoptosis in human 518A2 cells assessed as increase of caspase 8 activity at 5 uM measured up to 12 hrs by luminometric assay; assay type: functional, cell-based; outline: as §1
# 518A2 [39] = test: Induction of apoptosis in human 518A2 cells assessed as increase of caspase 9 activity at 5 uM after 8 to 12 hrs by luminometric assay; assay type: functional, cell-based; outline: as §1
# HL-60 [40] = test: Induction of apoptosis in human HL60 cells assessed as increase of caspase 3 activity at 5 uM after 4 hrs by luminometric assay; assay type: functional, cell-based; outline: as §1
# HL-60 [41] = test: Induction of apoptosis in human HL60 cells assessed as increase of caspase 3 activity at 5 uM after 12 hrs by luminometric assay; assay type: functional, cell-based; outline: as §1
# HL-60 [42] = test: Induction of apoptosis in human HL60 cells assessed as increase of caspase 8 activity at 5 uM after 4 to 24 hrs by luminometric assay; assay type: functional, cell-based; outline: as §1
SMILES,Activity (HL-60 [3]) [%],Activity [4] [%],IC50 (HL-60 [12]) [nM],Activity (HL-60 [13]) [%],IC50 [14] [nM],Activity (518A2 [15]) [%],IC50 (HL-60 [16]) [nM],Activity (HL-60 [17]) [%],IC50 [18] [nM],Activity [19] [%],Activity (518A2 [21]),IC50 [22] [nM],IC50 [23] [nM],Activity (HL-60 [24]),IC50 [25] [nM],IC50 [27] [nM],IC50 [29] [nM],IC50 (HL-60 [30]) [nM],Activity (518A2 [31]) [%],Activity (HL-60 [32]) [%],further results
CCCCCCCCCCCCCCCCC(=O)N/N=C(\CO)[C@]1(O)Cc2c(O)c3c(c(O)c2[C@@H](O[C@H]2C[C@H](N)[C@H](O)[C@H](C)O2)C1)C(=O)c1c(OC)cccc1C3=O.Cl [DOXORUBICIN HEPTADECANOYL HYDRAZONE],59,6.6,1400,3.4,10700,113,860,2.8,350,71.2,Active,5100,3700,Active,110,42900,760,280,80,94,Activity (518A2 [1]): Active; IC50 (MCF7 [2]): 5900 nM; Activity (HL-60 [5]): Active; Activity (518A2 [6]): Active; Activity (518A2 [7]): Active; IC50 (MCF7 [8]): 3000 nM; Activity (HL-60 [9]): Active; Ratio IC50 [10]: 0.74; IC50 (MCF7 [11]): 170 nM; IC50 (MCF7 [20]): 3200 nM; Activity (HL-60 [26]): Active; Activity (518A2 [28]): Active
COc1cccc2c1C(=O)c1c(O)c3c(c(O)c1C2=O)C[C@@](O)(C(=O)CO)C[C@@H]3O[C@H]1C[C@H](N)[C@H](O)[C@H](C)O1.Cl [DOXORUBICIN HYDROCHLORIDE],28,2.5,220,5.6,35600,98,100,2.8,170,15.4,Active,18300,1020,Active,120,59900,340,80,74,83,Activity (518A2 [33]): inactive; Activity (HL-60 [34]): Active; Activity (HL-60 [35]): inactive; Activity (518A2 [36]): inactive; Activity (HL-60 [37]): Active; Activity (518A2 [38]): inactive; Activity (518A2 [39]): Active; Activity (HL-60 [40]): Active; Activity (HL-60 [41]): Active; Activity (HL-60 [42]): Active

# From ChEMBL document CHEMBL1157852, “Modulation of doxorubicin activity in cancer cells by conjugation with fatty acyl and terpenyl hydrazones” (Eur J Med Chem, 2010)
